Reference: ChEMBL document CHEMBL1132594, “Discovery of 6-oxo-3-(2-phenylpyrazolo[1,5-a]pyridin-3-yl)-1(6H)- pyridazinebutanoic acid (FK 838): a novel non-xanthine adenosine A1 receptor antagonist with potent diuretic activity” (J Med Chem, 1999)
In brackets after ≈: the same amount, converted by molar mass.

Columns and labels:
[1] = Oral bioavailability in rat (fasted); type: ADME, organism-based; conditions: in vivo
Summary of the method: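 Fasted rats given a single oral dose of compound suspended in 0.5% methyl cellulose solution, 3.2 or 10 mg/kg depending on compound, n = 3–4 per group.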

[2] = solubility in water (ug/mL) at 37 degree C.; type: physicochemical; conditions: read-out: S
Summary of the method: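 Aqueous solubility measured in water at 37 °C; sodium salt form used for one compound.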

Adenosine A2 receptor = Adenosine A2 receptor (Rattus norvegicus, UniProt P29276+P30543); experiment: Adenosine A2 receptor binding using [3H]CGS-21680 in rat striatal membranes; type: cell membranes, Striatum, Membrane
Summary of the method: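 Radioligand displacement of [3H]CGS 21680 from rat striatal membranes. Values are means ± 95% confidence limits from at least three independent experiments.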

Adenosine receptor A1 [3] = biological target: T1, Adenosine receptor A1 (Rattus norvegicus, UniProt P25099); experiment: Adenosine A1 receptor using [3H][…] in rat cortical membranes; type: cell membranes
T1 sequence (P25099 whole entry): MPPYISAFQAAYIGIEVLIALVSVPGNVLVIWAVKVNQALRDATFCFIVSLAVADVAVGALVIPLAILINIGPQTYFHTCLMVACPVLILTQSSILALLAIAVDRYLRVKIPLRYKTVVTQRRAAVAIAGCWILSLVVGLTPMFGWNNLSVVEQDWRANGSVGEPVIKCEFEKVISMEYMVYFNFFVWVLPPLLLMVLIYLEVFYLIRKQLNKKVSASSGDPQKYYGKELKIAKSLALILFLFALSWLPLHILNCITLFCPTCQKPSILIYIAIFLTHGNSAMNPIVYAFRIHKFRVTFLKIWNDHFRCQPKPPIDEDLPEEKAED

Rattus norvegicus [4] = experiment: Diuretic activity was measured in saline (20mL/kg, po)-loaded rat as sodium output at 0.032 mg/kg dose po; type: functional, Urine
Summary of the method: (§1)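 Male Sprague–Dawley rats, food withheld 18 h, saline-loaded (20 mL/kg po), then given compound orally as a suspension in 0.5% methyl cellulose; vehicle-dosed controls. Urine collected over 6 h for volume (mL/kg), Na+ and K+ output (μequiv/kg). n = 3 (n = 1 for some vehicle groups); means ± SEM, significance vs vehicle at p < 0.05 / p < 0.01.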

Rattus norvegicus [5] = experiment: Diuretic activity was measured in saline (20mL/kg, po)-loaded rat as sodium output at 0.1 mg/kg dose po; type: functional, Urine; summary of the method: as §1
Rattus norvegicus [6] = experiment: Diuretic activity was measured in saline (20mL/kg, po)-loaded rat as sodium output at 1 mg/kg dose po; type: functional, Urine; summary of the method: as §1
Rattus norvegicus [7] = experiment: Diuretic activity was measured in saline (20mL/kg, po)-loaded rat as sodium output at 10 mg/kg dose po; type: functional, Urine; summary of the method: as §1
Rattus norvegicus [8] = experiment: Diuretic activity was measured in saline (20mL/kg, po)-loaded rat as potassium output at 1 mg/kg dose po; type: functional, organism-based; design: dose 1 mg/kg; conditions: Urine; summary of the method: as §1
Rattus norvegicus [9] = experiment: Diuretic activity was measured in saline (20mL/kg, po)-loaded rat as potassium output at 10 mg/kg dose po; type: functional, organism-based; design: dose 10 mg/kg; conditions: Urine; summary of the method: as §1
Rattus norvegicus [10] = experiment: Diuretic activity was measured in saline (20mL/kg, po)-loaded rat as urine volume collected for 6 hr at 0.032 mg/kg dose po; type: functional; summary of the method: as §1
Rattus norvegicus [11] = experiment: Diuretic activity was measured in saline (20mL/kg, po)-loaded rat as urine volume collected for 6 hr at 0.1 mg/kg dose po; type: functional; summary of the method: as §1
Rattus norvegicus [12] = experiment: Diuretic activity was measured in saline (20mL/kg, po)-loaded rat as urine volume collected for 6 hr at 10 mg/kg dose po; type: functional; summary of the method: as §1
[13] = biological target: T2, Adenosine receptor A1 (Rattus norvegicus) (UniProt P25099)
T2 sequence (whole entry): T1 sequence (P25099 whole entry)

Rattus norvegicus [14] = experiment: Diuretic activity was measured in saline (20mL/kg, po)-loaded rat as sodium output at 3.2 mg/kg dose po; type: functional, Urine; summary of the method: as §1
Rattus norvegicus [15] = experiment: Diuretic activity was measured in saline (20mL/kg, po)-loaded rat as potassium output at 3.2 mg/kg dose po; type: functional, organism-based; design: dose 3.2 mg/kg; conditions: Urine; summary of the method: as §1
Rattus norvegicus [16] = experiment: Diuretic activity was measured in saline (20mL/kg, po)-loaded rat as urine volume collected for 6 h at 3.2 mg/kg dose po; type: functional; summary of the method: as §1
Rattus norvegicus [17] = experiment: Diuretic activity was measured in saline (20mL/kg, po)-loaded rat as urine volume collected for 6 hr at 1 mg/kg dose po; type: functional; summary of the method: as §1
Adenosine receptor A1 [18] = biological target: T3, Adenosine receptor A1 (Homo sapiens, UniProt P30542); experiment: Adenosine A1 receptor binding using [3H]DPCPX in human cortical membranes; type: cell membranes
T3 sequence (P30542 whole entry): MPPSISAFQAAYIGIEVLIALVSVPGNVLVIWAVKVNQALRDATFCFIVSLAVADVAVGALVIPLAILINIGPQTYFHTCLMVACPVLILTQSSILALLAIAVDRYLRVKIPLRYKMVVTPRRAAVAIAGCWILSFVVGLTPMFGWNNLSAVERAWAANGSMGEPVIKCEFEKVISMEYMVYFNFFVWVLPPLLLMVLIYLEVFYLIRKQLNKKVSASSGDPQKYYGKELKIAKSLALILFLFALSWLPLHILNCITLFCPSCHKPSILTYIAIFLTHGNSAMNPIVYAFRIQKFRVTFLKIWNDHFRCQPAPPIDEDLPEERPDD

Adenosine receptor A1 [19] = biological target: T1, Adenosine receptor A1; experiment: Adenosine A1 receptor binding using [3H][…] in rat cortical membranes; type: cell membranes
Summary of the method: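 Displacement of [3H]DPCPX binding in rat cortical membranes. Values are means ± 95% confidence limits from at least three independent experiments.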

Rattus norvegicus [20] = experiment: Diuretic activity was measured in saline (20mL/kg, po)-loaded rat as sodium output at 0.32 mg/kg dose po; type: functional, Urine; summary of the method: as §1
Rattus norvegicus [21] = experiment: Diuretic activity was measured in saline (20mL/kg, po)-loaded rat as urine volume collected for 6 hr at 0.32 mg/kg dose po; type: functional; summary of the method: as §1

| Compound | Na (Rattus norvegicus [6]) [u equiv kg-1] | Na (Rattus norvegicus [7]) [u equiv kg-1] | K (Rattus norvegicus [8]) [u equiv kg-1] | K (Rattus norvegicus [9]) [u equiv kg-1] | Urine volume (Rattus norvegicus [12]) [mL/kg] | further results |
| --- | --- | --- | --- | --- | --- | --- |
| O=C(O)CCCn1nc(-c2c(-c3ccccc3)nn3ccccc23)ccc1=O | 5260 | 5680 | 967 | 1150 | – | bioavailability [1]: 78%; solubility [2]: 10000 µg/mL (≈ 26.7 mM); Log Ki (Adenosine A2 receptor): -5.92; Ki (Adenosine receptor A1 [3]): 6610 pM; Na (Rattus norvegicus [4]): 2390 u equiv kg-1; Na (Rattus norvegicus [5]): 3860 u equiv kg-1; Urine volume (Rattus norvegicus [10]): 15.6 mL/kg; Urine volume (Rattus norvegicus [11]): 26.4 mL/kg; UV (Rattus norvegicus [12]): 38.6 mL/kg; Urine volume [13]: 26.4 mL/kg |
| c1ccc(-c2nn3ccccc3c2-c2ccnnc2)cc1 | 2800 | 5110 | 569 | 907 | 38 | Na (Rattus norvegicus [14]): 3770 u equiv kg-1; K (Rattus norvegicus [15]): 667 u equiv kg-1; Urine volume (Rattus norvegicus [16]): 29.5 mL/kg; Urine volume (Rattus norvegicus [17]): 23.8 mL/kg |
| O=c1ccc(-c2c(-c3ccccc3)nn3ccccc23)nn1CCCO | – | 5160 | – | 964 | 37.9 | – |
| CCCn1nc(-c2c(-c3ccccc3)nn3ccccc23)ccc1=O | – | 5510 | – | 972 | 36.8 | – |
| O=C(O)CCCCn1nc(-c2c(-c3ccccc3)nn3ccccc23)ccc1=O | – | 4510 | – | 977 | 36.3 | – |
| O=C(/C=C/c1c(-c2ccccc2)nn2ccccc12)N1CCCC[C@@H]1CCO [FK453] | 3290 | 5820 | 833 | 1070 | 44.4 | bioavailability [1]: 8.8%; solubility [2]: 11.9 µg/mL (≈ 0.0317 mM); Ki (Adenosine receptor A1 [18]): 490 pM; Ki (Adenosine receptor A1 [19]): 490 pM; Na (Rattus norvegicus [20]): 2350 u equiv kg-1; Na (Rattus norvegicus [14]): 4110 u equiv kg-1; K (Rattus norvegicus [15]): 831 u equiv kg-1; Urine volume (Rattus norvegicus [21]): 18 mL/kg; Urine volume (Rattus norvegicus [16]): 31.9 mL/kg; Urine volume (Rattus norvegicus [17]): 24.6 mL/kg |
| O=c1ccc(-c2c(-c3ccccc3)nn3ccccc23)nn1CCO | – | 5930 | – | 942 | 40.4 | – |
| Cn1nc(-c2c(-c3ccccc3)nn3ccccc23)ccc1=O | – | 4870 | – | 891 | 30 | – |
| O=C(O)CCn1nc(-c2c(-c3ccccc3)nn3ccccc23)ccc1=O | 3350 | 5260 | 790 | 901 | 31.4 | Na (Rattus norvegicus [14]): 4860 u equiv kg-1; K (Rattus norvegicus [15]): 904 u equiv kg-1; Urine volume (Rattus norvegicus [16]): 28.1 mL/kg; Urine volume (Rattus norvegicus [17]): 19.1 mL/kg |
| Oc1ccc(-c2c(-c3ccccc3)nn3ccccc23)nn1 | – | 4640 | – | 826 | 33.3 | – |
| c1ccc(-c2nn3ccccc3c2-c2ccncc2)cc1 | – | 5110 | – | 975 | 34.2 | – |
